The text below walks through data of PMC2752828 (Organic & biomolecular chemistry, 2008).

For orientation: IC50 means the point on the concentration scale where inhibition reaches its midpoint. Lower therefore signals greater potency in that assay.

In the experiment the target is T1, Cdc25B catalytic domain (Homo sapiens, UniProt P30305).
T1 sequence (P30305 374-551 limits assumed): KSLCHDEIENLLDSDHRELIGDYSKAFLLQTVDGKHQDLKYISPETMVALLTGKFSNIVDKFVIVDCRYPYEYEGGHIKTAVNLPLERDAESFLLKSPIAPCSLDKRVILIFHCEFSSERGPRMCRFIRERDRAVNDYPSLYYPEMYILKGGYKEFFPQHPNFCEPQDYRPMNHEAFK
Nature of the experiment: OMFP fluorescence phosphatase assay, 10-point curve. The experiment is classed as biochemical. An outline of the steps: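 Recombinant human Cdc25B catalytic domain incubated with test compound and O-methylfluorescein phosphate substrate for 60 min; fluorescence change read at 485 nm excitation/525 nm emission. Percent inhibition taken relative to maximum and minimum controls. IC50 fitted to four-parameter logistic model over 10 concentrations, 25 μM to 0.2 μM; two independent experiments in triplicate.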
On to `COc1ccnc2c1C(=O)C(NCCN1CCOCC1)=C(F)C2=O` [WDP1149, 7-Fluoro-4-methoxy-6-(2-morpholin-4-yl-ethylamino)quinoline-5,8-dione], for which 5300 ± 600 nM corresponded to half-maximal inhibition (IC50).

`O=C1C(Cl)=C(NCCN2CCOCC2)C(=O)c2c(Cl)ccnc21` [WDP1079, 4,7-Dichloro-6-(2-morpholin-4-yl-ethylamino)quinoline-5,8-dione] registered an IC50 of 1100 ± 100 nM.

Molecule `O=C1C(Cl)=C(NCCN2CCOCC2)C(=O)c2nccnc21` [WDP1263, 6-Chloro-7-(2-morpholin-4-yl-ethylamino)quinoxaline-5,8-dione] registered a half-maximal inhibitory concentration (IC50) of 500 ± 100 nM.
